The values below come from ChEMBL document CHEMBL1944576, “Synthesis and antiplasmodial evaluation of novel chromeno[2,3-b]chromene derivatives” (Bioorg Med Chem, 2012).

Data set [1] can be described thus: Cytotoxicity against human NFF assessed as growth inhibition at 100 uM after 3 days by sulforhodamine B assay. The conditions noted are these: NFF cells, read-out: GI. The data set is classed as cell-based.
In a further data set the test system is Plasmodium falciparum. As to the kind of experiment: Antiplasmodial activity against chloroquine-sensitive ring-stage Plasmodium falciparum 3D7 assessed as [3H]hypoxanthine incorporation after 48 hrs by liquid scintillation counter. The format is functional, organism-based. The essentials: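 Ring-stage 3D7-infected erythrocytes at 0.5% parasitemia, 2.5% hematocrit, in triplicate wells with serial compound dilutions. After 48 h under standard culture conditions, 0.5 µCi [3H]-hypoxanthine was added per well and culture continued a further 24 h. Harvested cells counted by scintillation. Inhibition was taken against matched 0.5% DMSO controls. IC50 was obtained by linear interpolation, as the mean of two independent triplicate experiments.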

Data set [2] in a line: Cytotoxicity against human NFF assessed as growth inhibition at 50 uM after 3 days by sulforhodamine B assay. The format is cell-based. To be noted: NFF cells, read-out: GI.
In a further data set the test system is NFF. In words: Cytotoxicity against human NFF assessed as growth inhibition after 3 days by sulforhodamine B assay. The format is cell-based. To be noted: 72 h. In a few lines:
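NFF cells were kept in log phase in RPMI 1640 with 10% FCS and 1% streptomycin at 37 °C, 5% CO2. They were seeded at 3000/well and grown 24 h before treatment. Compounds went in as DMSO solutions diluted in medium, with DMSO ≤1% and DMSO-matched controls. After 3 days cells were PBS-washed and fixed in methylated spirits. Total protein was measured by sulforhodamine B, in triplicate across three independent experiments.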

Take `COc1cccc2c1C[C@@H]1[C@H](/C=C/c3ccc(Br)cc3)c3c(OC)cccc3O[C@]1(c1ccc(Br)cc1)O2`: the inhibition at 72 h, 100 µM in data set [1] was 38%. Further, the IC50 in the data set with Plasmodium falciparum stood at 39.8 µM.

`COc1cccc2c1C[C@@H]1[C@H](/C=C/c3ccc(Cl)cc3)c3c(OC)cccc3O[C@]1(c1ccc(Cl)cc1)O2`: in data set [1], the inhibition at 72 h, 100 µM was found to be 83.6%. The IC50 in the data set with Plasmodium falciparum is 8.3 µM. Turning to `COc1ccc(/C=C/[C@@H]2c3c(OC)cccc3O[C@]3(c4ccc(OC)cc4)Oc4cccc(OC)c4C[C@H]23)cc1`, in data set [1], the inhibition at 72 h, 100 µM is 54.6%. Moreover, the IC50 with Plasmodium falciparum stood at 8.2 µM.

Take `COc1cccc2c1C[C@@H]1[C@H](/C=C/c3ccc(C)cc3)c3c(OC)cccc3O[C@]1(c1ccc(C)cc1)O2`: the inhibition at 72 h, 100 µM in data set [1] was 60.1%. Moreover, the IC50 in the data set on Plasmodium falciparum came out at 6.8 µM. `COc1ccc2c(c1)C[C@@H]1[C@H](/C=C/c3ccccc3)c3cc(OC)ccc3O[C@]1(c1ccccc1)O2`: the inhibition at 72 h, 100 µM in data set [1] was found to be 51.4%. In the data set with Plasmodium falciparum, the IC50 worked out at 10.2 µM. As for `COc1ccc2c(c1)C[C@@H]1[C@H](/C=C/c3ccc(Br)cc3)c3cc(OC)ccc3O[C@]1(c1ccc(Br)cc1)O2`, the inhibition at 72 h, 100 µM in data set [1] came out at 51%. Besides, the IC50 with Plasmodium falciparum amounted to 17.2 µM. With `COc1ccc2c(c1)C[C@@H]1[C@H](/C=C/c3ccc(Cl)cc3)c3cc(OC)ccc3O[C@]1(c1ccc(Cl)cc1)O2`, the inhibition at 72 h, 100 µM in data set [1] amounted to 40.4%. Further, in the data set on Plasmodium falciparum, the IC50 is 35.6 µM. In the case of `COc1ccc2c(c1)C[C@@H]1[C@H](/C=C/c3ccc(C)cc3)c3cc(OC)ccc3O[C@]1(c1ccc(C)cc1)O2`, in data set [1], the inhibition at 72 h, 100 µM stood at 40%. In the data set with Plasmodium falciparum, the IC50 was determined as 8.9 µM. On to `COc1cccc2c1C[C@@H]1[C@H](/C=C/c3ccccc3)c3c(OC)cccc3O[C@]1(c1ccccc1)O2`, for which the inhibition at 72 h, 100 µM in data set [1] was determined as 48.6%. The IC50 in the data set on Plasmodium falciparum came to 17.3 µM. For the compound `COc1cc(OC)c2c(c1OC)O[C@@H](c1ccccc1)[C@H]1[C@@H]2Oc2c(OC)c(OC)cc(OC)c2[C@@H]1/C=C/c1ccccc1` (relative stereo), the IC50 in the data set on Plasmodium falciparum was 3.9 µM. Also, the inhibition at 72 h, 50 µM in data set [2] worked out at 46.9%. Take `CCN(CC)CCCC(C)Nc1ccnc2cc(Cl)ccc12` (stereo unspecified) [CHLOROQUINE]: in the data set with NFF, the IC50 worked out at 34 µM.
